STEP inh: STEP phosphatase inhibitors, primary screen, biochemical, fluorescence intensity, uHTS. Tyrosine-protein phosphatase non-receptor type 5 (Homo sapiens), P54829. recombinant STEP, OMFP fluorogenic substrate. inhibition, % at 20 µM. 360,000 compounds, 0.25% hits. AID 588621, 2011;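 active = inhibition at 20 µM, scaled per plate between control wells, above about 37%, limit read from the data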
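Assay system: isolated STEP enzyme / Timing: 20 min at room temperature, dark / Doses: 20 µM, 1% DMSO / Technique: fluorescence intensity, excitation 480 nm, emission 540 nm / Reagent: fluorogenic phosphatase substrate OMFP at 25 µM final / Measure: percent inhibition scaled to no-enzyme and uninhibited-enzyme controls, plate-pattern corrected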
SUMO1-SIM PPI: modulators of SUMO1 protein-protein interactions, primary screen, biochemical, uHTS | AID 602429, 2012 | inhibition, % at 20 µM | SUMO1 binding to a labelled peptide, TR-FRET, 1 h | 360,000 compounds, 0.33% hits | Small ubiquitin-related modifier 1 (Homo sapiens), P63165; in the data active = inhibition above about 37%
Target sequence (P63165 whole entry, looked up): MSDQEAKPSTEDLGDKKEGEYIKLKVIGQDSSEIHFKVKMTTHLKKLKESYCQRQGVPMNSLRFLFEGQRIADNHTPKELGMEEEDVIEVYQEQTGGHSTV
Scp-1 inhibitor: Scp-1 phosphatase inhibitors, primary screen, biochemical, colorimetric, uHTS; Carboxy-terminal domain RNA polymerase II polypeptide A small phosphatase 1 (Homo …; Recombinant Scp1, phosphopeptide, malachite green phosphate absorbance; inhibition, % at 20 µM; 340,000 compounds, 0.88% hits; AID 493091, 2011;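 active = inhibition above about 50% at 20 µM, limit read from the data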
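Test system: SCP-1 phosphatase catalytic domain, residues 76-261 | Compound dosing: One concentration, 20 µM, with 1.0% DMSO | Schedule: 45 min room-temperature reaction, 5 min colour, 30 min stabiliser | Detection: Absorbance at 630 nm | Read-out basis: % inhibition of SCP-1 phosphate liberation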
LMPTP inh: LMPTP phosphatase inhibitors, primary screen, biochemical, fluorescence intensity, uHTS | recombinant LMPTP-A, OMFP fluorogenic substrate | inhibition, % at 20 µM | 360,000 compounds, 0.22% hits;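 active = compounds that cut the enzyme signal by at least half of the control window in the single-dose screen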
Target sequence (P24666 whole entry, looked up): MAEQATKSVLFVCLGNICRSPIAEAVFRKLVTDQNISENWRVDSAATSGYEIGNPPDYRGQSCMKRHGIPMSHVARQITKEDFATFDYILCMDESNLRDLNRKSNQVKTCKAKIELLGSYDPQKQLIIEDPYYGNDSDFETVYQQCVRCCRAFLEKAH
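Test system – LMPTP-A phosphatase enzyme · Quantity – 0.625 nM LMPTP-A final · Reagent – OMFP substrate, 400 µM final · Dosing – one test concentration per compound, 20 µM, with 3% DMSO overall · Timing – 50 min enzyme reaction at room temperature, protected from light · Detection – fluorescence intensity · Controls – substrate-only low control, DMSO enzyme-plus-substrate high control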
DNMT1 inh: human DNMT1 methyltransferase inhibitors, primary screen, biochemical, molecular beacon, fluorescence, HinP1I cleavage, uHTS; DNA (cytosine-5)-methyltransferase 1 (Homo sapiens), P26358; inhibition (reported as % activation of signal), % at 10 µM; 360,000 compounds, 0.83% hits; AID 588458, 2011; in the data active = inhibition above about 50%
SUMO HTRF inh: inhibitors of in vitro SUMOylation cascade, primary screen, biochemical, HTRF, uHTS; AID 2006, 2009; 290,000 compounds, 0.36% hits; inhibition, % at 35 µM; HTRF SUMOylation assay, SAE1/SAE2 + UBC9; in the data active = inhibition above about 50%, passing the limit was not always enough
Target sequence (P63279 whole entry, looked up): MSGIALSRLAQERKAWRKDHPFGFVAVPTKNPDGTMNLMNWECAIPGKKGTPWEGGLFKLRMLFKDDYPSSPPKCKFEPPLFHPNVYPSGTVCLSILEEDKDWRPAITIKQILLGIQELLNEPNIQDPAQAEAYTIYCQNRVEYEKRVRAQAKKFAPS
DNMT1 interf DR: spectral interference with molecular beacon fluorescence, dose response, artefact control for DNMT1 inhibitor project, biochemical, fluorescent molecular beacon | 200 tested, under 10 active | IC50, µM | spectral interference counter-screen | shares compounds with DNMT1 inh; call rule not given here
DNMT1 confirm: DNMT1 methyltransferase inhibitor retest, confirmation, biochemical, molecular beacon, fluorescence, single concentration | inhibition, % at 10 µM | 2,300 compounds, 8% hits | shares compounds with DNMT1 inh | DNMT1 molecular beacon HinP1I cleavage;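 active = average inhibition of at least 30% in the single-concentration confirmation test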
Beacon interf: shows spectral interference in the DNMT1 beacon assay; shares compounds with DNMT1 inh; DNMT1 molecular beacon spectral interference counterscreen, fluorescence 485/520; activation (fluorescence interference), % at 10 µM; 2,300 compounds, 1% hits;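 active = activation of at least 30% at 10 µM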;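 also: DNMT1 catalytic domain with a HinP1I cleavage step and a FAM/dabcyl DNA beacon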
Hits are given with their value; 0 = inactive; - = not tested or not shown. An excerpt weighted towards active compounds, which were near 1.9% of everything screened.

SMILES	STEP inh	SUMO1-SIM PPI	Scp-1 inhibitor	LMPTP inh	DNMT1 inh	SUMO HTRF inh	DNMT1 confirm	Beacon interf	others
Cc1csc(N=Cc2ccc([N+](=O)[O-])o2)n1	0	0	-	0	86.3	-	0	0
COc1cc(OC)cc(C(=O)NC(C(=O)OCn2nnc3ccccc3c2=O)C(C)C)c1 (stereo not drawn)	0	0	0	0	87	-	0	0
CC(=O)Oc1ccccc1/C=C/c1ccc2ccccc2[n+]1C	0	0	0	0	0	0	-	-
COc1cc(S(=O)(=O)NCCOC23CC4CC(CC(C4)C2)C3)c(OC)cc1Cl	0	0	0	0	107.0	0	0	0
N#Cc1nc(-c2ccc(OCc3ccc(Cl)cc3)cc2)oc1N1CCC(C(N)=O)CC1	0	71.4	0	0	67.1	0	0	0
O=C(Nc1nnc(-c2ccccc2F)s1)Nc1ccccc1F	0	0	0	0	52.7	0	0	0
O=C1c2sccc2-c2cccc3cccc1c23	0	0	-	0	66	-	65	0	DNMT1 interf DR=0
CCn1cc(S(=O)(=O)NCCc2ccc(OC)c(OC)c2)cn1	0	0	0	0	83	0	0	0
COc1cc(C=NNc2ccc(S(=O)(=O)Nc3ccccc3C(=O)O)cc2[N+](=O)[O-])ccc1O	0	0	0	0	0	-	-	-
CN1CCN(S(=O)(=O)c2cccc(C(=O)Oc3ccc(C(C)(C)C)cc3)c2)CC1	0	0	0	0	0	-	-	-
N#C/C(=C\c1ccccc1C(=O)O)c1nc2ccccc2[nH]1	0	0	0	0	0	0	-	-
O=S(=O)(NCc1ccccc1Cl)c1cccs1	0	0	0	0	0	0	-	-
COc1ccc(NC(=O)C2c3ccccc3OCC(=O)N2CCc2ccccc2)cc1 (stereo not drawn)	-	0	-	0	-	-	-	-
CC(C)C(OC(=O)c1cccs1)C(=O)NCc1ccccc1 (stereo not drawn)	0	0	0	0	0	0	-	-
CN(C(=O)Cn1cc(C(F)(F)F)cc(Cl)c1=O)C1CCS(=O)(=O)C1 (stereo not drawn)	0	0	0	0	0	-	-	-
O=C(OCC(=O)N1N=C(c2ccc(Cl)cc2)CC1c1ccco1)c1cccnc1 (stereo not drawn)	0	0	0	0	80.7	-	0	0
Nc1nc(-c2ccco2)c(-c2ccco2)s1	0	0	0	0	51.2	0	0	0
CC(O)(c1ccc(F)c(F)c1)c1nc(-c2cccc3cccnc23)cs1 (stereo not drawn)	0	0	-	0	0	-	-	-
Cc1ccc(NC(=O)Cn2c(O)c(N=NC(=O)c3cc4ccccc4cc3O)c3ccccc32)cc1	0	0	0	0	0	-	-	-
O=C(Cc1ccc(NC(=O)C2CCCN(C(=O)CCc3ccccc3)C2)cc1)Nc1cccc(C(=O)N2CCCC2)c1 (stereo not drawn)	0	0	0	0	0	-	-	-
CCOC(=O)Cc1csc(SCC(=O)Nc2nccs2)n1	0	0	0	0	0	-	-	-
CC(C)C[C@@H](CN)NC(=O)c1nc[nH]c1C(=O)N[C@@H](CC(=O)O)C(=O)CNC[C@H](C)NC(=O)c1nc[nH]c1C(=O)N[C@@H](CC(=O)O)C(=O)O	0	0	0	0	0	-	-	-
CCOc1ccc(NC(=S)NC(=O)/C=C/c2ccc(C)cc2)c([N+](=O)[O-])c1	0	0	0	0	53	0	0	0
COc1ccc(/C=N/Nc2cc(N(C)C)nc(N(C)C)n2)cc1	0	0	0	0	51.5	95.4	0	0
COc1ccc(CNC(=O)C2(C)Cc3c(-c4cccc(C(N)=O)c4)ccnc3O2)cc1OC (stereo not drawn)	0	0	-	0	0	-	-	-
Cc1cc(Cl)ccc1OCC(=O)Nc1cccc(S(=O)(=O)NC2=NCCCCC2)c1	0	0	0	0	95	-	0	0
CCc1nc2sc3ccccc3c(=O)c2c(=O)n1Cc1ccco1	0	0	0	58	88	0	0	0

Source: PubChem BioAssay (Sanford-Burnham Center for Chemical Genomics)
